RAM network inh = inhibitors of the yeast RAM network; S. cerevisiae dse1pr::URA3 reporter, 5-FOA growth OD615, 2 d; analog-sensitive cbk1-as2 kinase mutant strain; inhibition, % at 50 µM; 190,000 tested, 1.8% active;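 active = inhibition above a set limit, 3 SD over mean compound inhibition, cut at about 8.4% in these data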;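 also: 0% = DMSO-only wells with no growth and 100% = 10 µM 1-NA-PP1 full growth; inhibition rescues growth on 5-FOA so higher OD means more RAM inhibition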
WT yeast gro inh = growth inhibition of WT yeast, mitochondrial fusion screen. 190,000 tested, 2.1% active. inhibition, % at 10 µM. mitochondrial fusion phenotypic screen, WT strain; in the data active = inhibition above about 58%; tested in S. cerevisiae
NPY Y2 blocker = antagonists of human neuropeptide Y receptor Y2. AID 793. NPY-Y2 expressing cells, antagonist mode. inhibition, % at 2.7 µM. 140,000 tested, 0.99% active;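 also: 0% = vehicle with agonist challenge and 100% = reference antagonist with challenge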
NPY-Y1 antag = antagonists of human neuropeptide Y receptor Y1; AID 1040; 200,000 tested, 1% active; inhibition, % at 3.6 µM; P25929; HEK293-CNG Y1 cells, membrane potential fluorescence; NPY at EC95, then isoproterenol;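 active = inhibition above the campaign mean inhibition of all tested compounds plus 3 SD, cut at about 20% in these data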;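 also: 0% = DMSO wells given NPY plus isoproterenol and 100% = isoproterenol alone without NPY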
Target sequence (P25929 whole entry, looked up): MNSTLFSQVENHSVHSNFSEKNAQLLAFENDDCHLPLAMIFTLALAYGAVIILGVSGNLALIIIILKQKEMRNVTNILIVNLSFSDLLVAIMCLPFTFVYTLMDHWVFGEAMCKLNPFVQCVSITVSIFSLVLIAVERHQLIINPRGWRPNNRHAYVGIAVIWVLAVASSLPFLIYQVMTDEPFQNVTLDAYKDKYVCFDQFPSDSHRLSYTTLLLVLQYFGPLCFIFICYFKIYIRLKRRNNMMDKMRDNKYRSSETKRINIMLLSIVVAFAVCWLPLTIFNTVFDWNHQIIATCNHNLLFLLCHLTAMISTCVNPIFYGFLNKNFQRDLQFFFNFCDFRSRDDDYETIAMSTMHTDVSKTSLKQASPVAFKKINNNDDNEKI
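Material: HEK293 cells with Y1 receptor plus CNG channel; times: compound incubation 1 h at room temperature, readout 45 min post-stimulation; signal: fluorescence, membrane potential probe; read-out basis: fluorescence ratio normalized to % inhibition between controls; benchmarks: full-block control isoproterenol-only wells, zero-block control NPY plus isoproterenol wells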
NPY1 pot ag = potentiates or activates human NPY-Y1 receptor; P25929; NPY-Y1 expressing cells, potentiator/agonist activation; activation, % at 3.6 µM; AID 1304; 220,000 tested, 0.37% active; in the data active = activation above about 33%, passing the limit was not always enough;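 also: cells stimulated with NPY at EC10 then isoproterenol at EC100; 0% = low agonist plus stimulus and 100% = saturating agonist plus stimulus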
NPY-Y2 PAM-ag = potentiators or agonists of human neuropeptide Y receptor Y2; P49146; cells expressing NPY-Y2, potentiator/agonist read-out; activation, % at 3.6 µM; 220,000 tested, 0.45% active; in the data active = activation above about 27%;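 also: cells stimulated with NPY near EC25 plus isoproterenol at EC100; 0% = vehicle plus submaximal agonist and 100% = vehicle plus saturating agonist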
NPY-Y1 ant conf = human NPY-Y1 antagonism, confirmation | 1,200 tested, 21% active | HEK293-CNG NPY-Y1, membrane potential fluorescence, cAMP; NPY challenge against isoproterenol-raised cAMP | inhibition, % at 3.6 µM | shares compounds with NPY-Y1 antag; in the data active = inhibition above about 20%;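 also: 0% = vehicle with agonist plus stimulus and 100% = stimulus alone without agonist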
NPY2 antag ctr = counter-screen for NPY-Y1 antagonists: human NPY-Y2 antagonism. 1,200 tested, 28% active. shares compounds with NPY-Y1 antag. inhibition, % at 3.6 µM. HEK293 NPY-Y2 CNG membrane potential fluorescence; cells given NPY, then isoproterenol;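 also: 0% = DMSO with agonist challenge and 100% = reference antagonist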
* marks the source's active call; other numbers are inactive results; · = no result given. This is a sample that favours compounds with a hit; in the whole collection about 4.9% have one here. Rule as the data show it, unless noted: active = inhibition above about 17%; inactive = the rest.

SMILES	RAM network inh	WT yeast gro inh	NPY Y2 blocker	NPY-Y1 antag	NPY1 pot ag	NPY-Y2 PAM-ag	NPY-Y1 ant conf	NPY2 antag ctr
CCc1nnc(NC(=O)CSc2nnnn2-c2cccc(C(=O)OC)c2)s1	1.5	-11.1	3.7	8.2	-4.0	-13.7	·	·
S=C(NCc1ccccc1)NC1CCCCC1	2.1	24.6	·	-1.0	5.5	-5.0	·	·
Cc1cc(NC(=O)CSc2nc3ccccc3c(=O)n2C2CCCC2)no1	3.5	16.5	11.5	33.2*	-24.3	-7.6	1.9	12.8
CCn1nc(CC(=O)Nc2nnc(CC(=O)N3CCOCC3)s2)c2ccccc2c1=O	0.3	5.2	3.3	4.7	-28.4	-4.0	·	·
CCOC(=O)c1ccccc1NC(=O)c1ccccc1SC	1.0	-12.2	3.0	24.0*	-46.3	-18.4	7.2	4.3
Clc1ccc(CN(CC2CCCO2)C(c2cccs2)c2nnnn2C2CCCC2)cc1 (configuration not stated)	11.2*	10.8	11.3	40.0*	-16.3	-2.2	12.8	15.6
N=c1c2c3c(sc2nc2n1CCCCC2)CCCCC3	0.0	0.2	9.3	20.4*	10.3	8.1	1.9	5.6
CCc1ccc(-c2nc(CN3CCC(C(=O)NCCc4ccc(OC)c(OC)c4)CC3)c(C)o2)cc1	1.0	-8.5	13.2	28.1*	-56.1	-24.7	4.3	16.4
Cc1nc2ccccc2nc1SCC(=O)N1CCC(C)CC1	0.1	6.5	12.1	4.5	-1.7	-25.9	·	·
CC1=C(C(=O)N2CCCCCC2)C2(CCC(C)CC2)OC1=O (configuration not stated)	0.9	4.0	3.2	1.7	-12.2	-4.8	·	·
Cc1nc2cc(-c3sccc3-n3cccc3)nn2c(C)c1C	4.8	4.4	2.1	21.7*	-60.3	-31.1	17.4	20.4*
Cc1ccccc1OCCN(C#N)c1nc(N(C)C)nc(N(C)C)n1	4.5	27.7	·	28.1*	-51.3	-28.3	11.5	18.9*
O=C(CCCc1nc2ccccc2s1)Nc1ccccc1	-0.7	-7.0	·	8.6	-0.6	-11.0	·	·
CCOC(=O)c1c(NC(=O)CN2C(=O)NC3(CCCCC3)C2=O)sc(C)c1-c1ccc(C)cc1	1.5	-8.1	-0.1	-6.6	1.1	4.0	·	·
CC(C(=O)Nc1c2c(cc3c1CCC3)CCC2)N1CCCC1 (configuration not stated)	-0.4	4.0	9.5	20.2*	-36.7	-14.8	12.6	7.6
Cc1ccc(S(=O)(=O)Nc2nc(-c3ccc(F)cc3)cs2)cc1	·	·	·	·	-0.3	-11.3	·	·
Cc1ccccc1-n1c(SCC(=O)c2c(N)n(C)c(=O)n(C)c2=O)nnc1-c1cccnc1	4.1	-12.3	1.0	-3.4	9.2	15.0	·	·
CN1CCN(CCCC(=O)c2ccc(C3CCCC3)cc2)CC1	0.5	14.6	10.9	26.3*	-51.4	-10.8	10.6	15.5
C=CC[C@@H]1C=C[C@H](O/N=C/[C@@H](NS(=O)(=O)c2ccc(C)cc2)[C@H](C)/C=C/CC(=O)OC)[C@@H](CO)O1	0.1	-6.4	0.6	-2.4	-5.1	0.0	·	·
O=C(c1ccco1)N1CCN(S(=O)(=O)c2ccc(S(=O)(=O)NC3CCCC3)cc2)CC1	4.7	-0.6	11.0	20.3*	-17.0	7.5	4.3	2.4
CN(C)CCCSc1nc2ccccc2s1	1.1	-3.4	·	7.2	-14.6	-20.5	·	·
Cc1ccnc(NC(=O)CN2C(=O)c3ccccc3C2=O)c1	0.6	3.5	·	4.2	6.4	9.7	·	·
CC(C)N(CCNCC(O)COc1ccc(C(C)(C)c2ccccc2)cc1)C(C)C (configuration not stated)	-2.0	56.2	·	24.8*	-22.2	-6.2	14.0	26.4*
CCN1/C(=C/c2ccc3cc(C)ccc3[n+]2CC)Sc2cc(C)ccc21	-0.4	74.7	·	3.4	-5.5	21.5	·	·
COCCNC(=O)c1cc(C)ccc1C	0.4	4.5	·	-1.1	5.4	11.8	·	·

Source: PubChem
